Screening data: PubChem, Johns Hopkins Ion Channel Center
hERG rescue: hERG (human) protection from proarrhythmic block. CHO-hERG, FluxOR thallium flux, dofetilide IC70 present. activation (rescue from dofetilide block), less the hit threshold, % at 10 µM. hit rate 0.51% among 310,000. AID 1511;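 active means activation above the mean of controls blocked by dofetilide plus 5 SD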;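 further: thallium influx through hERG after potassium depolarization seen as dye fluorescence rise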
Kir21 inh: blocks the mouse Kir2.1 inward-rectifier potassium channel; B-score at 10 µM; HEK293-Kir2.1, FluxOR thallium flux fluorescence; hits give low values; hit rate 0.85% among 310,000; AID 1672; P35561;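 active means fluorescence ratio B-score at or below minus 3 SD of library scores, with starting-brightness B-score within 2 SD, cut at about -4.2 in these data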;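 further: channel flux triggered by added potassium and thallium sulfate stimulus; B-score of peak minus minimum fluorescence over baseline after thallium stimulus; more negative B-score means stronger Kir2.1 block with less thallium influx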
KCNK9 block: inhibitors of human KCNK9 two-pore domain potassium channel | AID 488922 | hit rate 1.2% among 310,000 | B-score at 10 µM | HEK293 KCNK9, FluxOR thallium flux fluorescence; hits give low values | Q9NPC2;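 active means ratio B-score over 3 SD below the library mean, with starting fluorescence within 5 SD of its mean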;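 further: negative B-score means less thallium flux so channel inhibition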
KCNK3 inh: human KCNK3 channel inhibition, primary screen | hit rate 0.84% among 340,000 | AID 602410 | CHO-KCNK3 thallium flux, FluxOR fluorescence; hits give low values | B-score at 10 µM | O14649;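 active means B-score under library mean minus 4 SD, starting fluorescence ratio at most library mean plus 5 SD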;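 further: more negative B-score means stronger inhibition of thallium flux through KCNK3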
KCNQ1 block: human KCNQ1 channel inhibition; CHO-K1 KCNQ1, FluxOR thallium flux fluorescence; hits give high values; B-score at 10 µM; hit rate 1.3% among 310,000; AID 2642;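 active means compounds whose thallium flux B-score, printed positive for inhibition, exceeds three library SD while starting fluorescence stays within three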;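 further: channel opened by potassium depolarization with thallium stimulus after 20 min compound exposure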
Target sequence (P51787 whole entry, looked up): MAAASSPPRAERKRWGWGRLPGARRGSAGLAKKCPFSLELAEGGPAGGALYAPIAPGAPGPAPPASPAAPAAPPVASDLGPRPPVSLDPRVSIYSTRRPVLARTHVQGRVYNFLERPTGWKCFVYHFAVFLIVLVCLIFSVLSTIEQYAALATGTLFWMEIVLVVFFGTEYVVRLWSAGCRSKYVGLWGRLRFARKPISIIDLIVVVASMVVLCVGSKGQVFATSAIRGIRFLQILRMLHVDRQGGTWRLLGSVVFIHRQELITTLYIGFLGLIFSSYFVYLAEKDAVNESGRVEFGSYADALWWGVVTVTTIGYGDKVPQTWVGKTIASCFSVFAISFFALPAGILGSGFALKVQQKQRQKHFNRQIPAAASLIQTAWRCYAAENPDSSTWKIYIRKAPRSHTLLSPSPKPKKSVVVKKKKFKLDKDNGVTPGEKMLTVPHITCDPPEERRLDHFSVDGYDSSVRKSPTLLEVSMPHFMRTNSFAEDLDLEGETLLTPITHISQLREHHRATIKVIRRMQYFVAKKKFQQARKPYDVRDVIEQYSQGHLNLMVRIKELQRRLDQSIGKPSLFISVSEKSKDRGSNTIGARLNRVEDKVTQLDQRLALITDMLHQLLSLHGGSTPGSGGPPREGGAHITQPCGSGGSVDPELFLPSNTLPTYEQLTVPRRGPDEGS
KCNQ1 pot: potentiators or activators of human KCNQ1 potassium channel. P51787. hit rate 0.35% among 310,000. CHO-K1 KCNQ1, thallium flux FluxOR fluorescence; hits give high values. B-score at 10 µM;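 active means fluorescence ratio B-score, a plate-corrected score, at least three library SD, with initial intensity B-score within 5 SD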
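Assay system: CHO-K1 cells stably expressing KCNQ1; Medium: assay buffer with matched DMSO; Also added: K+/Tl+ depolarizing stimulus; Dosing: single dose; Timing: dye 90 min, compound 20 min, room temperature; Measured by: kinetic FluxOR thallium fluorescence, 10-s 1-Hz baseline, 110-s post-stimulus read; Read-out: peak-minus-minimum fluorescence over initial fluorescence, negative-control normalized, B-scored.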
KCNK9 block conf: confirmation of human KCNK9 potassium channel inhibitors; inhibition, % at 10 µM; HEK293 KCNK9 cells, FluxOR thallium flux fluorescence; shares compounds with KCNK9 block; hit rate 43% among 4,900;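 active means thallium signal inhibited by more than 5 SD of the compound-free buffer control wells, on both duplicate plates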;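 further: 0% = assay buffer control wells without compound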
Kir2-1 spec: tests whether KCNK9 modulators also affect mouse Kir2.1; inhibition, % at 10 µM; Kir2.1 cells, FluxOR thallium flux fluorescence; hit rate 4% among 4,900; shares compounds with KCNK9 block; AID 492993;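 active means thallium signal drop more than 5 SD beyond the mean of the no-compound control wells, seen in both duplicate plates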;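 further: signal is fluorescence rise after thallium addition divided by baseline fluorescence; plate controls were assay buffer only for no effect and full block by chlorpromazine control for full effect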
KCNK9 uninduced: non-induced cell nonspecific activity of KCNK9 modulators | shares compounds with KCNK9 block | non-induced KCNK9-HEK293, FluxOR thallium flux | inhibition, % at 10 µM | hit rate 40% among 4,900;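 active means thallium signal drop beyond 5 SD of the untreated control mean, on both duplicate plates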;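 further: plate controls were buffer only IC0 wells for no effect and SID17386958 at its maximal inhibitory level for full effect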
Active calls of the source: *; i = inactive; x = no result given. This is a sample that favours compounds with a hit; in the whole collection about 3.7% have one here.

SMILES	hERG rescue	Kir21 inh	KCNK9 block	KCNK3 inh	KCNQ1 block	KCNQ1 pot	KCNK9 block conf	Kir2-1 spec	KCNK9 uninduced
Cc1ccc(N)cc1O	x	x	x	i	x	x	x	x	x
Cc1cccc(Cl)c1NC(=S)NCCc1ccccn1	-5	2.2	-8.2*	i	i	i	44%*	i	28%*
CC(=O)n1c(=O)oc2ccccc21	-4	0.43	i	i	i	i	x	x	x
COc1ccc(NC(=O)CCCC(=O)OCC(=O)c2cccc(OC)c2)cc1	-5	1.4	i	i	i	i	x	x	x
Cc1nc2nc(SCC(=O)NCCCN3CCCC(C)C3)nn2c(C)c1Cc1ccccc1Cl (stereo not given)	-5	-0.5	i	i	i	i	x	x	x
Cc1ccc(/C=N/NC(=O)COc2ccc(Cl)c(C)c2)o1	-10	0.14	i	i	i	i	x	x	x
COc1ccccc1NC(=O)CN(Cc1ccco1)C(=O)c1cc2ccccc2o1	-32	-0.06	i	i	i	i	x	x	x
Cc1nn2c(N3CCCC3)cc(C(C)C)nc2c1-c1ccccc1	-12	-0.33	-8.3*	i	i	i	58%*	i	45%*
O=C(N/N=C/c1ccccn1)c1ccco1	-7	-0.92	i	i	i	i	x	x	x
CC(=O)/C=C/c1ccccc1Oc1c(F)c(F)nc(F)c1F	-5	-1.1	i	i	i	i	i	i	i
COc1ccccc1C(=O)NNC(=S)Nc1ccccc1	-4	0.29	i	i	i	i	x	x	x
CCN(CC)c1ccc(S(=O)(=O)N2CCOCC2)cc1NC(=O)CN1CCc2ccccc2C1	-3	1.2	-10*	i	i	i	51%*	i	i
COc1ccc(C(=O)NNC(=S)NC(=O)c2cccs2)cc1	-8	0.69	-9.1*	i	i	i	i	i	i
Cc1ccc(CSCC(=O)N/N=C/c2cccc(OC3CSC3)c2)cc1	-9	-0.62	i	i	i	i	i	i	i
CCOC(=O)c1cnc2c(ccc3ccccc32)c1Cl	-6	0.01	i	i	i	i	x	x	x
COc1ccc(C2(O)CCN(CCCCOc3ccccc3)CC2)cc1	-13	-0.59	i	i	i	i	x	x	x
CCOc1ccccc1NC(C)C(=O)NC(=O)NC1CCCCC1 (stereo not given)	x	x	x	i	x	x	x	x	x
CN(C)C(CNC(=O)c1ccc(C(=O)c2ccccc2)cc1)c1ccccc1 (stereo not given)	-5	-2.1	i	i	i	i	x	x	x
COC(=O)/C(=C\Nc1cccc(Cl)c1C)c1ncc(C(F)(F)F)cc1Cl	-11	-1	i	i	i	i	x	x	x
CCOc1ccccc1C(=O)Nc1ccc(C(=O)c2ccccc2)cc1	-10	0.26	-13*	i	i	i	76%*	i	32%*
O=C(NCCc1ccccc1)C1CCC(CNS(=O)(=O)c2cccc3cccnc23)CC1 (stereo not given)	-6	0.21	i	i	i	i	x	x	x
CCOc1ccccc1NC(=O)Nc1ccon1	-10	0.05	i	i	i	i	x	x	x
Cc1cc(C)c(C)c(S(=O)(=O)NCC(=O)NCC2CCCCC2)c1C	-4	-2.5	-12*	i	i	i	34%*	i	26%*
Clc1ccc(-c2csc3ncnc(N4CCc5ccccc5C4)c23)cc1	-14	-0.48	-10*	i	i	i	45%*	i	40%*
CCC(=O)N1CCc2cc(S(=O)(=O)N3CCN(c4cc(C)ccc4C)CC3)ccc21	-10	1.2	i	i	i	i	x	x	x
SMILES	hERG rescue	Kir21 inh	KCNK9 block	KCNK3 inh	KCNQ1 block	KCNQ1 pot	KCNK9 block conf	Kir2-1 spec	KCNK9 uninduced
Cn1c(Sc2ccc(Br)cc2)c(C=O)c2ccccc21	-13	0.88	-9.5*	i	i	i	44%*	36%*	52%*
Cn1c(SCc2ccccc2Cl)nc2ccccc21	-10	1.4	-8.4*	i	i	i	66%*	i	i
COc1cccc(C(=O)NNC(=O)c2ccccc2)c1	-6	-0.05	i	i	i	i	x	x	x
COC(=O)c1ccccc1Sc1c(/C=N/OC(=O)c2ccccc2)c(C(F)(F)F)nn1C	-5	0.68	i	i	i	i	x	x	x
CCN(C(=O)CSc1nc2cc(C(F)(F)F)ccc2n1Cc1ccccc1)C1CCS(=O)(=O)C1 (stereo not given)	-7	-0.93	-10*	i	i	i	61%*	i	52%*
Cc1ccc(OCC(=O)NNC(=O)C2CCN(c3nc(C)cc(C)n3)CC2)cc1	0	-1.8	i	i	i	i	x	x	x
Cc1ccc(Cn2cccc2C2=NC(C)CO2)cc1 (stereo not given)	-6	-0.3	i	i	i	i	x	x	x
NS(=O)(=O)c1ccc(N2CCN(CCOc3ccc(Cl)cc3)CC2)nc1	-9	0.32	i	i	i	i	x	x	x
COc1ccc(/C=C(/CC(=O)NCc2ccc(Cl)cc2)c2nc3ccccc3s2)cc1	-6	0.96	-19*	i	i	i	66%*	i	46%*
COCCNC(=O)NC12CC3(C)CC(C)(CC(C)(C3)C1)C2	-12	-1.7	i	i	i	i	x	x	x
COCCN(Cc1nc(C(c2ccccc2)c2ccccc2)no1)C(C)C	-4	0	-8.7*	i	i	i	i	i	i
CC1Cc2ccccc2N1C(=O)COC(=O)/C=C/c1ccc(F)cc1 (stereo not given)	x	x	x	i	x	x	x	x	x
O=C(/C=C/c1ccc(OC2CSC2)cc1)c1ccccc1	-10	-1.6	-16*	i	i	i	42%*	i	28%*
